Experiments:
Jurkat = test: Inhibitory activity against wild-type human Jurkat leukemia cells; assay type: functional, cell-based
In short: (§1)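 Growth inhibition in microculture with drug present throughout. Seeding was 4.5 × 10³ P388, 10³ Lewis lung or 3.75 × 10³ wild-type Jurkat cells per well. Exposure was 3 days for P388 and 4 days for the others. IC50 (nM) is the drug concentration reducing cell number to 50% of control cultures. Each value averages at least two independent duplicate determinations; CV 15–22%.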

NCI/ADR-RES = test: 50% inhibition of cell growth against NCI/ADRcell line; assay type: functional; details: Homo sapiens
In short: (§2)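 Tested in the NCI human tumour cell line panel. GI50 (nM) is the drug concentration inhibiting cell growth to 50% of controls. The panel mean ("Mid") is the average GI50 over the whole cell line panel.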

SK-OV-3 = test: 50% inhibition of cell growth against SKOV-3 cell line; assay type: functional; details: Homo sapiens; in short: as §2
[1] = test system: Lewis lung carcinoma cell line; test: Inhibitory activity against Murine Lewis lung carcinoma cells; assay type: functional, cell-based; details: Mus musculus; in short: as §1
MCF7 = test: 50% inhibition of cell growth against MCF-7 cell line; assay type: functional; details: Homo sapiens; in short: as §2
P388 = test: Inhibitory activity against Murine P388 leukemia cells; assay type: functional, cell-based; details: Mus musculus; in short: as §1
[2] = The average concentration resulting in inhibition of cell growth to 50% whole cell line panel; assay type: functional; in short: as §2
HCT-116 = test: 50% inhibition of cell growth against HCT116 cell line; assay type: functional; details: Homo sapiens; in short: as §2
HT-29 = test: 50% inhibition of cell growth against HT-29 cell line; assay type: functional; details: Homo sapiens; in short: as §2
CAKI-1 = test: 50% inhibition of cell growth against CAK1 cell line; assay type: functional; details: Homo sapiens; in short: as §2

SMILES | IC50 (Jurkat) [nM] | GI50 (NCI/ADR-RES) [nM] | GI50 (SK-OV-3) [nM] | IC50 [1] [nM] | GI50 (MCF7) [nM] | IC50 (P388) [nM] | GI50 [2] [nM] | GI50 (HCT-116) [nM] | GI50 (HT-29) [nM] | GI50 (CAKI-1) [nM]
COc1cccc2nc3cccc(C(=O)NCCCN(C)CCCNC(=O)c4cccc5nc6cccc(OC)c6nc45)c3nc12 | 124 | 21000 | 1560 | 160 | 47 | 815 | 575 | < 10 | 35 | 1420
CN(CCCNC(=O)c1cccc2nc3ccc4ccccc4c3nc12)CCCNC(=O)c1cccc2nc3ccc4ccccc4c3nc12 | 9 |  |  | 3.2 |  | 24 |  |  |  | 
CN(CCCNC(=O)c1cccc2nc3ccc(Cl)cc3nc12)CCCNC(=O)c1cccc2nc3ccc(Cl)cc3nc12 | 42 | 240 | 1880 | 44 | < 10 | 97 | 70 | < 10 | < 10 | 62
Cc1ccc2nc3cccc(C(=O)NCCCN(C)CCCNC(=O)c4cccc5nc6ccc(C)cc6nc45)c3nc2c1 | 148 | 1570 | 11000 | 108 | 330 | 690 | 290 | 325 | 90 | 240
Cc1ccc2nc3c(C(=O)NCCCN(C)CCCNC(=O)c4cccc5nc6cc(C)ccc6nc45)cccc3nc2c1 | 280 | 2660 | 5840 | 72 | 550 | 623 | 600 | 455 | 235 | 430
Cc1ccc(Cl)c2nc3cccc(C(=O)NCCCN(C)CCCNC(=O)c4cccc5nc6c(Cl)ccc(C)c6nc45)c3nc12 | 9.8 | 50 | 2030 | 5.2 | < 10 | 29 | 50 | < 10 | 40 | < 10
CN(CCCNC(=O)c1cccc2nc3ccccc3nc12)CCCNC(=O)c1cccc2nc3ccccc3nc12 | 173 | 1050 | 850 | 107 | 120 | 520 | 210 | 16 | 44 | 225
Cc1ccc(C)c2nc3c(C(=O)NCCCN(C)CCCNC(=O)c4cccc5nc6c(C)ccc(C)c6nc45)cccc3nc12 | 21 | 35 | 74 | 5.3 | < 10 | 26 | 34 | < 10 | < 10 | < 10
Cc1cccc2nc3c(C(=O)NCCCN(C)CCCNC(=O)c4cccc5nc6c(C)cccc6nc45)cccc3nc12 | 172 | 920 | 12000 | 46 | 480 | 584 | 740 | 63 | 270 | 370
Cc1ccc(C(=O)NCCCN(C)CCCNC(=O)c2ccc(C)c3nc4ccccc4nc23)c2nc3ccccc3nc12 | 102 |  |  | 26 |  | 375 |  |  |  | 
CN(CCCNC(=O)c1c(Cl)ccc2nc3ccccc3nc12)CCCNC(=O)c1c(Cl)ccc2nc3ccccc3nc12 | 2370 | > 100000 | 88000 | 8370 | 4070 | 12000 | 5750 | 285 | 135 | 34000
COc1ccc2nc3c(C(=O)NCCCN(C)CCCNC(=O)c4cccc5nc6cc(OC)ccc6nc45)cccc3nc2c1 | 195 | 20000 | 9660 | 64 | 2000 | 600 | 4170 | 37 | 93 | 3020
Cc1cc(C(=O)NCCCN(C)CCCNC(=O)c2cc(C)cc3nc4ccccc4nc23)c2nc3ccccc3nc2c1 | 208 | 5730 | 12000 | 48 | 310 | 472 | 725 | 470 | 130 | 170
CN(CCCNC(=O)c1cccc2nc3cccc(N(C)C)c3nc12)CCCNC(=O)c1cccc2nc3cccc(N(C)C)c3nc12 | 695 | 11000 | 10000 | 310 | 1820 | 2280 | 2510 | 430 | 530 | 2910
CN(CCCNC(=O)c1cccc2nc3cc(Cl)ccc3nc12)CCCNC(=O)c1cccc2nc3cc(Cl)ccc3nc12 | 249 | 1140 | 1960 | 83 | 330 | 2960 | 560 | 35 | 80 | 530
CN(CCCNC(=O)c1cccc2nc3cccc(Oc4ccccc4)c3nc12)CCCNC(=O)c1cccc2nc3cccc(Oc4ccccc4)c3nc12 | 1250 | 1630 | 11000 | 1310 | 3480 | 3450 | 3160 | 1770 | 1790 | 5360
COc1ccc2nc3cccc(C(=O)NCCCN(C)CCCNC(=O)c4cccc5nc6ccc(OC)cc6nc45)c3nc2c1 | 30 | 1210 | 800 | 24 | < 10 | 75 | 72 | < 10 | < 10 | 82
CN(CCCNC(=O)c1cccc2nc3cccc(F)c3nc12)CCCNC(=O)c1cccc2nc3cccc(F)c3nc12 | 177 | 7450 | 14000 | 120 | 460 | 294 | 1320 | 225 | 400 | 1730
CN(CCCNC(=O)c1cccc2nc3cccc(Cl)c3nc12)CCCNC(=O)c1cccc2nc3cccc(Cl)c3nc12 | 14 | 350 | 790 | 8.8 | 35 | 39 | 93 | < 10 | 70 | 15
CN(CCCNC(=O)c1cc(Cl)cc2nc3ccccc3nc12)CCCNC(=O)c1cc(Cl)cc2nc3ccccc3nc12 | 74 | 125 | 1460 | 12 | 110 | 204 | 180 | 18 | < 10 | 1170
CN(CCCNC(=O)c1cccc2nc3c(ccc4ccccc43)nc12)CCCNC(=O)c1cccc2nc3c(ccc4ccccc43)nc12 | 290 |  |  | 410 |  | 450 |  |  |  | 
CN(CCCNC(=O)c1cccc2nc3c(Cl)cccc3nc12)CCCNC(=O)c1cccc2nc3c(Cl)cccc3nc12 | 209 |  |  | 151 |  | 7740 |  |  |  | 
Cc1cccc2nc3cccc(C(=O)NCCCN(C)CCCNC(=O)c4cccc5nc6cccc(C)c6nc45)c3nc12 | 5.7 | 19 | 220 | 1.6 | < 10 | 15 | 20 | < 10 | < 10 | < 10

Reference: ChEMBL document CHEMBL1132997, “Bis(phenazine-1-carboxamides): structure-activity relationships for a new class of dual topoisomerase I/II-directed anticancer drugs” (J Med Chem, 2000)
